# Source: ChEMBL document CHEMBL1155689, “Evaluation of the total peroxyl radical-scavenging capacity of flavonoids: structure-activity relationships” (J Nat Prod, 2000)
# What was measured:
# [1] = Antioxidant scavenging activity against 2,2'-azobis-amidinopropane-induced peroxyl radicals assessed as total oxyradical scavenging capacity; type: physicochemical; set-up: unit not given here
# Method in brief: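 Peroxyl radicals from thermal homolysis of ABAP at 39 °C, with 0.1 mM KMBA and 10 mM ABAP (final) in 100 mM potassium phosphate, pH 7.4. Ethylene in the headspace was measured by GC at 12-min intervals over 60 min. TOSC = 100 − (∫sample/∫control area × 100). rTOSC is the slope of the TOSC vs concentration regression within the linear range.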
# [2] = Antioxidant scavenging activity against 2,2'-azobis-amidinopropane-induced peroxyl radicals assessed as total oxyradical scavenging capacity relative to Trolox; type: physicochemical
# Method in brief: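 Uses the same ABAP/KMBA ethylene-GC assay: 39 °C, 0.1 mM KMBA, 10 mM ABAP, pH 7.4 phosphate, 60-min time course. TOSC comes from the areas under the kinetic curves, and rTOSC from the slope of TOSC against concentration. Comparative TOSC (cTOSC) expresses each rTOSC relative to the Trolox benchmark.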
SMILES,Activity [1],Activity [2]
Cc1c(C)c2c(c(C)c1O)CCC(C)(C(=O)O)O2 (stereo unspecified) [TROLOX],5.62,–
O=c1c(O)c(-c2ccc(O)c(O)c2)oc2cc(O)cc(O)c12 [QUERCETIN],40.32,7.17
COc1cc(-c2cc(=O)c3c(O)c(O)c(OC)c(OC)c3o2)ccc1O,8.53,1.52
C[C@@H]1O[C@@H](OC[C@H]2O[C@@H](Oc3c(-c4ccc(O)c(O)c4)oc4cc(O)cc(O)c4c3=O)[C@H](O)[C@@H](O)[C@@H]2O)[C@H](O)[C@H](O)[C@H]1O [RUTIN],28.96,5.15
COc1ccc(-c2oc3cc(OC)c(OC)c(O)c3c(=O)c2OC)cc1OC [ARTEMETIN],1.55,0.28
COc1cc(-c2cc(=O)c3c(O)c(OC)c(OC)c(OC)c3o2)ccc1O,4.53,0.81
